Experimental data taken from ChEMBL document CHEMBL1148694, “Calcitriol derivatives with two different side-chains at C-20. Part 4: further chain modifications that alter VDR-dependent monocytic differentiation potency in human leukemia cells” (2007).
The source made the active and inactive calls. The rule behind the calls is not given here.

Legend:
[1] = Induction of differentiation in human HL60-G cells assessed as CD14 expression; type: functional
Procedure, shortened: (§1)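 HL60-G33 cells in RPMI 1640 with 10% bovine calf serum at 37 °C, 5% CO2, given compounds in fresh medium (ethanol vehicle); 1,25D at 0.1, 1 and 10 nM. 1×10^6 cells washed twice in PBS, stained on ice for 45 min with MO1-FITC (CD11b) and MY4-RD1 (CD14), then washed. Flow cytometry with acquisition set on isotype controls.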

[2] = Induction of differentiation in human HL60-G cells assessed as CD14 expression relative to 1-alpha,25-dihydroxyvitamin D3; type: functional; procedure, shortened: as §1
[3] = Induction of differentiation in human HL60-G cells assessed as CD11b expression relative to 1-alpha,25-dihydroxyvitamin D3; type: functional; procedure, shortened: as §1
[4] = Induction of differentiation in human HL60-G cells assessed as CD11b expression; type: functional; procedure, shortened: as §1
HL60-40AF = assay: Induction of differentiation in 1-alpha,25-dihydroxyvitamin D3 resistant human HL60-40AF cells; type: functional, cell-based
Procedure, shortened: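 Differentiation-resistant HL60-40AF subclone adapted to grow in 1,25D, cultured in RPMI 1640 with 10% bovine calf serum. Compounds given in fresh medium with ethanol vehicle; 1,25D at 10 and 100 nM. 1×10^6 cells washed in PBS, stained on ice for 45 min with MY4-RD1 (CD14) and MO1-FITC (CD11b). Read by flow cytometry, gated on isotype controls.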

[5] = (§2) Induction of CYP24 mRNA expression in human HL60-G cells at 1 nM after 12 hrs relative to 1-alpha,25-dihydroxyvitamin D3; type: functional
Procedure, shortened: (§3)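 HL60-G33 cells exposed to 1 nM compound for 12 h. Total RNA from 5×10^6 cells was DNase-treated, and 1 μg was reverse transcribed with MuLV RT and oligo-d(T). CYP24 transcript measured by SYBR green real-time PCR on a LightCycler with ARP0 as internal control. Values normalized to 1,25D treatment.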

[6] = Cell cycle arrest in HL60-G cells assessed as accumulation at G1 phase after 48 to 72 hrs; type: functional, cell-based; conditions: Homo sapiens
Procedure, shortened: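 HL60-G33 cells in RPMI 1640 with 10% bovine calf serum, 37 °C, 5% CO2, given compounds in fresh medium (ethanol vehicle) for 48 and 72 h over increasing concentrations. 1×10^6 cells fixed in 75% ethanol at -20 °C overnight, treated with RNase A 100 U/mL at 37 °C for 1 h, stained with propidium iodide 10 μg/mL. Flow cytometry; G1/S ratio.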

HL60-G = assay: as §2; type: functional; procedure, shortened: as §3

SMILES	ED20 [1] [nM]	Activity [2]	Activity [3]	ED20 [4] [nM]	Activity (HL60-40AF)	Fold change [5]	Activity [6]	Activity (HL60-G)
CC(C)(O)CC[C@@H]1C[C@@]1(CC#CC(O)(C(F)(F)F)C(F)(F)F)[C@H]1CCC2/C(=C/C=C3C[C@@H](O)C[C@H](O)C3)CCC[C@@]21C (stereo partly specified)	0.46	1.24	1.03	1.17	Active	2.5		
C=C1/C(=C\C=C2/CCC[C@@]3(C)C2CC[C@@H]3[C@H](C)CCCC(C)(C)O)C[C@@H](O)C[C@H]1O (stereo partly specified)	0.57			1.2				
C=C1/C(=C\C=C2/CCC[C@@]3(C)C2CC[C@@H]3[C@]2(CC#CC(O)(C(F)(F)F)C(F)(F)F)C[C@H]2CCC(C)(C)O)C[C@@H](O)C[C@@H]1O (stereo partly specified)	0.24	2.38	2.31	0.52	Active	30	Active	
C=C1/C(=C\C=C2/CCC[C@@]3(C)C2CC[C@@H]3[C@]2(CCCC(C)(C)O)C[C@H]2CCC(C)(C)O)C[C@@H](O)C[C@H]1F (stereo partly specified)	>500	<0.001	<0.002					
C=C1/C(=C\C=C2/CCC[C@@]3(C)C2CC[C@@H]3[C@]2(CCCC(C)(C)O)C[C@H]2CCC(C)(C)O)C[C@@H](O)C[C@@H]1O (stereo partly specified)	9.97		0.06	19.75				inactive
CC(C)(O)CCC[C@@]1([C@H]2CCC3/C(=C/C=C4C[C@@H](O)C[C@H](O)C4)CCC[C@@]32C)C[C@H]1CCC(C)(C)O (stereo partly specified)	66.03	0.009	0.01	98.75				
